Reference: ChEMBL document CHEMBL2057201, “New CD1d agonists: synthesis and biological activity of 6″-triazole-substituted α-galactosyl ceramides” (Bioorg Med Chem Lett, 2012)
Calls of active or inactive are those of the source. The rule behind the calls is not given here.

Test system: iNKT
Assay: Immunomodulatory activity in mouse iNKT DN3A4-1.2 cells assessed as stimulation of IL2 production after 24 hrs by ELISA

Row | Compound | Activity
1 | CCCCCCCCCCCCCCCCCCCCCCCCCC(=O)N[C@@H](CO[C@H]1O[C@H](Cn2cc(-c3ccccc3)nn2)[C@H](O)[C@H](O)[C@H]1O)[C@H](O)[C@H](O)CCCCCCCCCCCCCC | Active
2 | CCCCCCCCCCCCCCCCCCCCCCCCCC(=O)N[C@@H](CO[C@H]1O[C@H](Cn2nnc3ccccc32)[C@H](O)[C@H](O)[C@H]1O)[C@H](O)[C@H](O)CCCCCCCCCCCCCC | Active
3 | CCCCCCCCCCCCCCCCCCCCCCCCCC(=O)N[C@@H](CO[C@H]1O[C@H](Cn2nncc2-c2ccccc2)[C@H](O)[C@H](O)[C@H]1O)[C@H](O)[C@H](O)CCCCCCCCCCCCCC | Active
4 | CCCCCCCCCCCCCCCCCCCCCCCCCC(=O)N[C@@H](CO[C@H]1O[C@H](Cn2cc(COCCOCCOCCOCCOCCOCCOCCOCCOC)nn2)[C@H](O)[C@H](O)[C@H]1O)[C@H](O)[C@H](O)CCCCCCCCCCCCCC | Active
5 | CCCCCCCCCCCCCCCCCCCCCCCCCC(=O)N[C@@H](CO[C@H]1O[C@H](Cn2cc(CCCCCCCC)nn2)[C@H](O)[C@H](O)[C@H]1O)[C@H](O)[C@H](O)CCCCCCCCCCCCCC | Active
6 | CCCCCCCCCCCCCCCCCCCCCCCCCC(=O)N[C@@H](CO[C@H]1O[C@H](Cn2nnc(-c3ccccc3)c2-c2ccccc2)[C@H](O)[C@H](O)[C@H]1O)[C@H](O)[C@H](O)CCCCCCCCCCCCCC | Active
7 | CCCCCCCCCCCCCCCCCCCCCCCCCC(=O)N[C@@H](CO[C@H]1O[C@H](CN=[N+]=[N-])[C@H](O)[C@H](O)[C@H]1O)[C@H](O)[C@H](O)CCCCCCCCCCCCCC | Active

Test system: Mus musculus
Assay: Immunomodulatory activity in ip dosed C57BL/6 mouse assessed as stimulation of IL4 production after 2 hrs

Row | Compound | Activity
8 | CCCCCCCCCCCCCCCCCCCCCCCCCC(=O)N[C@@H](CO[C@H]1O[C@H](Cn2cc(CCCCCCCCCCCC)nn2)[C@H](O)[C@H](O)[C@H]1O)[C@H](O)[C@H](O)CCCCCCCCCCCCCC | Active
9 | CCCCCCCCCCCCCCCCCCCCCCCCCC(=O)N[C@@H](CO[C@H]1O[C@H](Cn2nncc2-c2ccccc2)[C@H](O)[C@H](O)[C@H]1O)[C@H](O)[C@H](O)CCCCCCCCCCCCCC | Active
10 | CCCCCCCCCCCCCCCCCCCCCCCCCC(=O)N[C@@H](CO[C@H]1O[C@H](Cn2cc(COCCOCCOCCOCCOCCOCCOCCOCCOC)nn2)[C@H](O)[C@H](O)[C@H]1O)[C@H](O)[C@H](O)CCCCCCCCCCCCCC | Active
11 | CCCCCCCCCCCCCCCCCCCCCCCCCC(=O)N[C@@H](CO[C@H]1O[C@H](Cn2cc(CCCCCCCC)nn2)[C@H](O)[C@H](O)[C@H]1O)[C@H](O)[C@H](O)CCCCCCCCCCCCCC | Active

Test system: Mus musculus
Assay: Immunomodulatory activity in ip dosed C57BL/6 mouse assessed as stimulation of IFNgamma production after 24 hrs
Format: functional, organism-based
Procedure, shortened: (§1)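 C57BL/6 mice received the glycolipids by intraperitoneal injection. Cytokines were measured in serum: IL-4 at 2 h and IFN-γ at 24 h after injection.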

Row | Compound | Activity
12 | CCCCCCCCCCCCCCCCCCCCCCCCCC(=O)N[C@@H](CO[C@H]1O[C@H](Cn2cc(CCCCCCCCCCCC)nn2)[C@H](O)[C@H](O)[C@H]1O)[C@H](O)[C@H](O)CCCCCCCCCCCCCC | Active
13 | CCCCCCCCCCCCCCCCCCCCCCCCCC(=O)N[C@@H](CO[C@H]1O[C@H](Cn2cc(COCCOCCOCCOCCOCCOCCOCCOCCOC)nn2)[C@H](O)[C@H](O)[C@H]1O)[C@H](O)[C@H](O)CCCCCCCCCCCCCC | Active
14 | CCCCCCCCCCCCCCCCCCCCCCCCCC(=O)N[C@@H](CO[C@H]1O[C@H](Cn2cc(CCCCCCCC)nn2)[C@H](O)[C@H](O)[C@H]1O)[C@H](O)[C@H](O)CCCCCCCCCCCCCC | Active
15 | CCCCCCCCCCCCCCCCCCCCCCCCCC(=O)N[C@@H](CO[C@H]1O[C@H](CN=[N+]=[N-])[C@H](O)[C@H](O)[C@H]1O)[C@H](O)[C@H](O)CCCCCCCCCCCCCC | Active

Test system: Mus musculus
Assay: Immunomodulatory activity in ip dosed C57BL/6 mouse assessed as stimulation of IFNgamma production after 24 hrs

Row | Compound | Activity
16 | CCCCCCCCCCCCCCCCCCCCCCCCCC(=O)N[C@@H](CO[C@H]1O[C@H](Cn2cc(CCCCCCCCCCCC)nn2)[C@H](O)[C@H](O)[C@H]1O)[C@H](O)[C@H](O)CCCCCCCCCCCCCC | Active
17 | CCCCCCCCCCCCCCCCCCCCCCCCCC(=O)N[C@@H](CO[C@H]1O[C@H](Cn2cc(COCCOCCOCCOCCOCCOCCOCCOCCOC)nn2)[C@H](O)[C@H](O)[C@H]1O)[C@H](O)[C@H](O)CCCCCCCCCCCCCC | Active
18 | CCCCCCCCCCCCCCCCCCCCCCCCCC(=O)N[C@@H](CO[C@H]1O[C@H](Cn2cc(CCCCCCCC)nn2)[C@H](O)[C@H](O)[C@H]1O)[C@H](O)[C@H](O)CCCCCCCCCCCCCC | Active
19 | CCCCCCCCCCCCCCCCCCCCCCCCCC(=O)N[C@@H](CO[C@H]1O[C@H](CN=[N+]=[N-])[C@H](O)[C@H](O)[C@H]1O)[C@H](O)[C@H](O)CCCCCCCCCCCCCC | Active

Test system: Mus musculus
Assay: Immunomodulatory activity in ip dosed C57BL/6 mouse assessed as stimulation of IL4 production after 2 hrs
Format: functional, organism-based
Procedure, shortened: as §1

Row | Compound | Activity
20 | CCCCCCCCCCCCCCCCCCCCCCCCCC(=O)N[C@@H](CO[C@H]1O[C@H](Cn2cc(CCCCCCCCCCCC)nn2)[C@H](O)[C@H](O)[C@H]1O)[C@H](O)[C@H](O)CCCCCCCCCCCCCC | Active
21 | CCCCCCCCCCCCCCCCCCCCCCCCCC(=O)N[C@@H](CO[C@H]1O[C@H](Cn2nncc2-c2ccccc2)[C@H](O)[C@H](O)[C@H]1O)[C@H](O)[C@H](O)CCCCCCCCCCCCCC | Active
22 | CCCCCCCCCCCCCCCCCCCCCCCCCC(=O)N[C@@H](CO[C@H]1O[C@H](Cn2cc(COCCOCCOCCOCCOCCOCCOCCOCCOC)nn2)[C@H](O)[C@H](O)[C@H]1O)[C@H](O)[C@H](O)CCCCCCCCCCCCCC | Active
23 | CCCCCCCCCCCCCCCCCCCCCCCCCC(=O)N[C@@H](CO[C@H]1O[C@H](Cn2cc(CCCCCCCC)nn2)[C@H](O)[C@H](O)[C@H]1O)[C@H](O)[C@H](O)CCCCCCCCCCCCCC | Active
